Measured values taken from ChEMBL document CHEMBL1145965, “4-Substituted 4-hydroxycyclohexa-2,5-dien-1-ones with selective activities against colon and renal cancer cell lines” (J Med Chem, 2003).

Key:
SK-MEL-28 = test: Concentration of compound that cause 50% cytotoxicity of SK-MEL-28 melanoma cell line; type: functional; conditions: Homo sapiens, read-out: Log LC50 (the source's name) (converted)
How it was run: (§1)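 NCI 60-cell-line panel screen. Each line was seeded in 96-well plates at a density set by its growth characteristics and incubated drug-free for 24 h. Test agents were then added at five 10-fold dilutions, with a top concentration of 100 μM.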

786-0 = test: Concentration of compound that cause 50% cytotoxicity of 786-0 renal cancer cell line; type: functional; conditions: Homo sapiens, read-out: Log LC50 (the source's name) (converted); how it was run: as §1
SN12C = test: Concentration of compound that cause 50% cytotoxicity of SN12C renal cancer cell line; type: functional; conditions: Homo sapiens, read-out: Log LC50 (the source's name) (converted); how it was run: as §1
HCC 2998 = test: Concentration of compound that cause 50% cytotoxicity of HCC2998 colon cancer cell line; type: functional; conditions: Homo sapiens, read-out: Log LC50 (the source's name) (converted); how it was run: as §1
A549 = test: Concentration of compound that cause 50% cytotoxicity of A549/ATCC non small cell lung cancer cell line; type: functional; conditions: Homo sapiens, read-out: Log LC50 (the source's name) (converted); how it was run: as §1
NCI-H226 = test: Concentration of compound that cause 50% cytotoxicity of NCI-H226 non small cell lung cancer cell line; type: functional; conditions: Homo sapiens, read-out: Log LC50 (the source's name) (converted); how it was run: as §1
MCF7 [1] = test: Concentration of compound that cause 50% cytotoxicity of MCF-7 breast cancer cell line; type: functional; conditions: Homo sapiens, read-out: Log LC50 (the source's name) (converted); how it was run: as §1
OVCAR-4 = test: Concentration of compound that cause 50% cytotoxicity of OVCAR-4 ovarian cancer cell line; type: functional; conditions: Homo sapiens, read-out: Log LC50 (the source's name) (converted); how it was run: as §1
[2] = Inhibitory activity against MDA-468 mammary carcinoma cell line; type: functional, cell-based, Homo sapiens; conditions: mda-mb-468
How it was run: (§2)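 Cells grown in RPMI 1640 with 2 mM L-glutamine and 10% fetal calf serum, 37 °C, 5% CO2. Seeded at 5 × 10³ per well, 24 h adherence, then drug 0.1 nM–100 μM final (n = 8; DMSO stocks, dilutions in medium) for 72 h.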

A498 = test: Concentration of compound that cause 50% cytotoxicity of A498 renal cancer cell line; type: functional; conditions: Homo sapiens, read-out: Log LC50 (the source's name) (converted); how it was run: as §1
OVCAR-3 = test: Concentration of compound that cause 50% cytotoxicity of OVCAR-3 ovarian cancer cell line; type: functional; conditions: Homo sapiens, read-out: Log LC50 (the source's name) (converted); how it was run: as §1
Malme-3M = test: Concentration of compound that cause 50% cytotoxicity of MALME -3M melanoma cell line; type: functional; conditions: Homo sapiens, read-out: Log LC50 (the source's name) (converted); how it was run: as §1
UACC-62 = test: Concentration of compound that cause 50% cytotoxicity of UACC-62 melanoma cell line; type: functional; conditions: Homo sapiens, read-out: Log LC50 (the source's name) (converted)
OVCAR-5 = test: Concentration of compound that cause 50% cytotoxicity of OVCAR-5 ovarian cancer cell line; type: functional; conditions: Homo sapiens, read-out: Log LC50 (the source's name) (converted); how it was run: as §1
MDA-MB-231 = test: Concentration of compound that cause 50% cytotoxicity of MDA-MB-231/ATCC breast cancer cell line; type: functional; conditions: Homo sapiens, read-out: Log LC50 (the source's name) (converted); how it was run: as §1
M14 = test: Concentration of compound that cause 50% cytotoxicity of M14 melanoma cell line; type: functional; conditions: Homo sapiens, read-out: Log LC50 (the source's name) (converted); how it was run: as §1
NCI-H23 = test: Concentration of compound that cause 50% cytotoxicity of NCI-H23 non small cell lung cancer cell line; type: functional; conditions: Homo sapiens, read-out: Log LC50 (the source's name) (converted); how it was run: as §1
[3] = tested on: Panel NCI-60 (60 carcinoma cell lines); test: In vitro mean growth inhibitory activity against 60-cell panel; type: functional; conditions: Homo sapiens
DU-145 = test: Concentration of compound that cause 50% cytotoxicity of DU-145 prostate cancer cell line; type: functional; conditions: Homo sapiens, read-out: Log LC50 (the source's name) (converted); how it was run: as §1
Hs-578T = test: Concentration of compound that cause 50% cytotoxicity of Hs 578.T breast cancer cell line; type: functional; conditions: Homo sapiens, read-out: LC50 (the source's name); how it was run: as §1
UACC-257 = test: Concentration of compound that cause 50% cytotoxicity of UACC-257 melanoma cell line; type: functional; conditions: Homo sapiens, read-out: Log LC50 (the source's name) (converted)
UO-31 = test: Concentration of compound that cause 50% cytotoxicity of UO-31 renal cancer cell line; type: functional; conditions: Homo sapiens, read-out: Log LC50 (the source's name) (converted)
CCRF-CEM = test: Concentration of compound that cause 50% cytotoxicity of CCRF-CEM leukemia cell line; type: functional; conditions: Homo sapiens, read-out: Log LC50 (the source's name) (converted); how it was run: as §1
SK-MEL-2 = test: Concentration of compound that cause 50% cytotoxicity of SK-MEL-2 melanoma cell line; type: functional; conditions: Homo sapiens, read-out: Log LC50 (the source's name) (converted); how it was run: as §1
HOP-62 = test: Concentration of compound that cause 50% cytotoxicity of HOP-62 non small cell lung cancer cell line; type: functional; conditions: Homo sapiens, read-out: Log LC50 (the source's name) (converted); how it was run: as §1
HCT-15 = test: Concentration of compound that cause 50% cytotoxicity of HCT-15 colon cancer cell line; type: functional; conditions: Homo sapiens, read-out: Log LC50 (the source's name) (converted); how it was run: as §1
HCT-116 = test: In vitro lethal concentration against most sensitive colon HCT116 cell line; type: functional; conditions: Homo sapiens, read-out: LC50 (the source's name)
HT-29 [4] = test: Inhibitory activity against HT-29 colon cancer cell line; type: functional, cell-based; conditions: Homo sapiens; how it was run: as §2
ACHN = test: In vitro lethal concentration against most sensitive ACHN cell line; type: functional; conditions: Homo sapiens, read-out: LC50 (the source's name)
HL-60 = test: Concentration of compound that cause 50% cytotoxicity of HL-60(TB) leukemia cell line; type: functional; conditions: Homo sapiens, read-out: Log LC50 (the source's name) (converted); how it was run: as §1
MCF7 [5] = test: Inhibitory activity against MCF-7 mammary carcinoma cell line; type: functional, cell-based; conditions: Homo sapiens; how it was run: as §2
HT-29 [6] = test: Concentration of compound that cause 50% cytotoxicity of HT-29 colon cancer cell line; type: functional; conditions: Homo sapiens, read-out: Log LC50 (the source's name) (converted); how it was run: as §1

SMILES: O=C1C=CC(O)(c2nc3ccccc3s2)C=C1
- CC50 (SK-MEL-28): 2510 nM
- CC50 (786-0): 1050 nM
- CC50 (SN12C): 1450 nM
- CC50 (HCC 2998): 977 nM
- CC50 (A549): 43700 nM
- CC50 (NCI-H226): 23400 nM
- CC50 (MCF7 [1]): 4070 nM
- CC50 (OVCAR-4): 3800 nM
- IC50 [2]: 790 nM
- CC50 (A498): 8510 nM
- CC50 (OVCAR-3): 2880 nM
- CC50 (Malme-3M): 2340 nM
- CC50 (UACC-62): 5750 nM
- CC50 (OVCAR-5): 1860 nM
- CC50 (MDA-MB-231): 5750 nM
- CC50 (M14): 5250 nM
- CC50 (NCI-H23): 5130 nM
- GI50 [3]: 230 nM
- CC50 (DU-145): 3390 nM
- CC50 (Hs-578T): > 4000 nM
- CC50 (UACC-257): 9770 nM
- CC50 (UO-31): 955 nM
- CC50 (CCRF-CEM): 2570 nM
- CC50 (SK-MEL-2): 7080 nM
- CC50 (HOP-62): 12600 nM
- CC50 (HCT-15): 2450 nM
- CC50 (HCT-116): 430 nM
- IC50 (HT-29 [4]): 380 nM
- CC50 (ACHN): 690 nM
- CC50 (HL-60): 741 nM
- IC50 (MCF7 [5]): 350 nM
- CC50 (HT-29 [6]): 692 nM
